A selection: hits, their analogues and other compounds. The true share with any hit is near 2.3%.
PAFAH1B2 inh: PAFAH1B2 enzyme inhibitors, primary screen, biochemical, fluorescence polarization, human | Platelet-activating factor acetylhydrolase IB subunit alpha2 (Homo sapiens), P68402 | recombinant PAFAH1B2, FP-rhodamine activity probe | inhibition, % at 3.39 µM | 1.2% of 340,000 active | AID 492953, 2010;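 active means inhibition above the mean of all tested compounds plus 3 SD, cut at about 24% in these data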
Target sequence (P68402 whole entry, looked up): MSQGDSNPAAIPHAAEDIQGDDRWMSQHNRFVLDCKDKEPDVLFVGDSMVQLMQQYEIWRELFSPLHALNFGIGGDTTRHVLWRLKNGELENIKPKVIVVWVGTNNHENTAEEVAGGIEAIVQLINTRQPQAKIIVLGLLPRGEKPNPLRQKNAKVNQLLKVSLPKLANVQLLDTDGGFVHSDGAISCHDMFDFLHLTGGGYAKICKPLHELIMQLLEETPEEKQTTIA
TDP2 inh: human TDP2 enzyme inhibitors, primary screen, biochemical, epi absorbance, recombinant enzyme. Tyrosyl-DNA phosphodiesterase 2 (Homo sapiens), O95551. T5PNP hydrolysis, p-nitrophenol absorbance 415 nm. inhibition, % at 12.8 µM. 0.34% of 370,000 active. AID 720702, 2013;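 active means inhibition above the mean of all tested compounds plus 3 SD, set per campaign, cut at about 25% in these data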
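Material: recombinant human TDP2; quantity: TDP2 enzyme at 120 nM final; medium: Tris-HCl pH 7.5 with MgCl2; compound: single concentration, 12.8 µM nominal, with 1% DMSO; incubation: 2 h enzyme incubation at 37 °C; signal: epi absorbance; measure: percent inhibition; benchmarks: high control without enzyme, low control DMSO plus TDP2; repeats: singlicate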
PAFAH2 inh: PAFAH2 enzyme inhibitors, primary screen, biochemical, fluorescence polarization, human; Platelet-activating factor acetylhydrolase 2, cytoplasmic (Homo sapiens), Q99487; recombinant PAFAH2, FP-rhodamine activity probe; inhibition, % at 3.39 µM; 0.99% of 340,000 active;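 active means inhibition above the mean over all tested compounds plus 3 SD, cut at about 30% in these data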;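 further: inhibitors block probe labeling of enzyme so polarization drops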
PAFAH1B3 inh: PAFAH1B3 enzyme inhibitors, primary screen, biochemical, fluorescence polarization, human; recombinant PAFAH1B3, FP-rhodamine probe; inhibition, % at 3.39 µM; 0.28% of 340,000 active; AID 492972, 2010;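 active means inhibition above the screen-wide average of all tested compounds plus 3 SD, cut at about 25% in these data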
Target sequence (Q15102 whole entry, looked up): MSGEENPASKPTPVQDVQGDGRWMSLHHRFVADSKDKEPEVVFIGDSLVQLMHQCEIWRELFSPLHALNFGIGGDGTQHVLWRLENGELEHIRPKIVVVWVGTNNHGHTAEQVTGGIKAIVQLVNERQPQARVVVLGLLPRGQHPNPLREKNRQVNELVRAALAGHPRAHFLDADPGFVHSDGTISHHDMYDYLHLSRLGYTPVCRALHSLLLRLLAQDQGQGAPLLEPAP
Apaf1 inhib: inhibitors of human Apaf-1 apoptosome, primary screen, biochemical, DEVD-Rh110 fluorescence, uHTS. Apoptotic protease-activating factor 1 (Homo sapiens), O14727. reconstituted apoptosome caspase-3 activity. inhibition, % at 20 µM. 0.71% of 330,000 active. AID 489030, 2010; active means inhibition of at least 40% at 20 µM
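System: Apoptosome proteins | Medium: Hepes pH 7.5 with detergent and BSA | Also added: Cytochrome c trigger plus (Z-DEVD)2-Rh110 caspase-3 substrate | Incubation: 30 min compound preincubation, 50 min activation, room temperature | Detection: Rhodamine 110 fluorescence at Ex 480/Em 540 nm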
TDP2 confirm: human TDP2 enzyme inhibitors, retest, confirmation, biochemical, epi absorbance, recombinant enzyme | absorbance read-out | 22% of 1,100 active | inhibition, % at 12.8 µM | shares compounds with TDP2 inh; in the data active means inhibition above about 25%
Of the large screens only hits and unclear results are named; the others gave an inactive call (follow-up assays come after a bar, where shown); ! = not active in a repeat.

Cc1ccc(NC(=O)COC(=O)c2ccc(-n3cccn3)cc2)cc1C	none
CC(C)c1ccc(NC(=O)C2C3C=CC4(O3)C2C(=O)N(CCN2CCOCC2)C4C(=O)NC2CCCCC2)cc1 (stereo unspecified)	none
Cc1ccccc1S(=O)Cc1ccc(C(=O)N2CCN(C(=O)c3ccco3)CC2)o1 (stereo unspecified)	TDP2 inh 39 | TDP2 confirm inactive
Nn1cnnc1N/N=C/c1cccc(Cl)c1Cl	TDP2 inh 75 | TDP2 confirm inactive
CN(C)CCNc1ccc(CO)c2sc3ccc(O)cc3c(=O)c12	none (no result: Apaf1 inhib)
CCc1ccc(OCCOCCN2CCN(C)CC2)cc1	TDP2 inh 32 | TDP2 confirm inactive
O=C(COC(=O)/C=C/c1ccc(F)cc1)Nc1ccc(S(=O)(=O)N2CCOCC2)cc1	none
CCN(CC)CCCN1C(=O)C2C(C(=O)Nc3ccc(C(C)C)cc3)C3C=CC2(O3)C1C(=O)NC1CCCCC1 (stereo unspecified)	TDP2 inh 27 | TDP2 confirm inactive
CCN(CC)C(=O)CSc1nnc(-c2ccc(C(C)(C)C)cc2)n1Cc1ccco1	none (no result: PAFAH1B2 inh, PAFAH2 inh, PAFAH1B3 inh, Apaf1 inhib)
CCN1CCN(CC(=O)Nc2ccc(C(C)=O)cc2)CC1	TDP2 inh 38 | TDP2 confirm inactive
COC(=O)[C@]12C[C@H](CC(=O)NCCC(C)C)C(=O)N(Cc3ccc4c(c3)OCO4)C1=C[C@H](C(C)(C)C)O[C@@H]2C	none (no result: PAFAH1B2 inh, PAFAH2 inh, PAFAH1B3 inh, Apaf1 inhib)
COc1ccc(CNC(=O)C[C@H]2C[C@H](C(=O)N(C(C)C)C(C)C)[C@@]3(C)c4[nH]c5ccc(Cl)cc5c4CCN3C2=O)cc1OC	none
COC(=O)[C@]12C[C@H](CC(=O)NCCc3ccccc3OC)C(=O)N(Cc3ccc(Cl)cc3Cl)C1=C[C@H](C(C)C)O[C@@H]2C1CC1	none (no result: PAFAH1B2 inh, PAFAH2 inh, PAFAH1B3 inh, Apaf1 inhib)
COc1cc(C(C)=O)ccc1OCC(O)CN1CCN(c2ccccc2)CC1 (stereo unspecified)	none
Cc1ccc(S(=O)(=O)N/N=C/c2ccccc2F)cc1[N+](=O)[O-]	TDP2 inh 29 | TDP2 confirm inactive
CCCCCCCC/C=C\CCCCCCCC(=O)O	none
O=[N+]([O-])c1ccc2c(c1)nnn2-c1ccccc1	TDP2 inh 24 | TDP2 confirm inactive
Oc1ccc(NC(=S)Nc2ccccc2)cc1	TDP2 inh 25! | TDP2 confirm inactive
Cc1ccc(C)c(-n2c3nc(=O)[nH]c(=O)c-3cc3cc([N+](=O)[O-])ccc32)c1	TDP2 inh 52 (no result: Apaf1 inhib) | TDP2 confirm 40
CCNc1nc(N)c([N+](=O)[O-])c(Nc2cccc(Cl)c2)n1	none (no result: PAFAH1B2 inh, PAFAH2 inh, PAFAH1B3 inh, Apaf1 inhib)
O=C(Cc1nnc(NC(=O)c2ccccc2)s1)N/N=C\c1ccc(O)c(O)c1	none
Cc1c[nH]c2cccc(-c3cc4ccccc4o3)c12	none (no result: PAFAH1B2 inh, PAFAH2 inh, PAFAH1B3 inh, Apaf1 inhib)
On1nnc2ccccc21	none
CN1CCN(CC(=O)Nc2ccc(S(=O)(=O)N(C)C)cc2)CC1	TDP2 inh 33 | TDP2 confirm inactive
COc1cc(/C=N/NC(=O)Cc2nnc(NC(=O)c3ccccc3)s2)ccc1O	TDP2 inh 29 | TDP2 confirm inactive
COc1cccc(N2CC(NS(=O)(=O)c3cccnc3)CC2=O)c1 (stereo unspecified)	TDP2 inh 29 | TDP2 confirm inactive
O=C1C(=C(I)I)c2ccccc2-c2ccccc21	TDP2 inh 98 (no result: Apaf1 inhib) | TDP2 confirm 88
CN(C)CCNc1ccc2ncn3c4ccc(O)cc4c(=O)c1c23	TDP2 inh 31 (no result: Apaf1 inhib) | TDP2 confirm inactive
Cc1[nH]n(-c2ccccc2)c(=O)c1C=NCc1ccncc1	TDP2 inh 27 | TDP2 confirm inactive
CC1CCN(CCCNC(=O)c2ccc(CS(=O)(=O)Cc3ccc(Cl)cc3)o2)CC1	TDP2 inh 27 | TDP2 confirm inactive
N#Cc1cccc(-c2ccccc2C(=O)NC2CCCCN(Cc3ccc(Cl)cc3)C2=O)c1 (stereo unspecified)	none (no result: PAFAH1B2 inh, PAFAH2 inh, PAFAH1B3 inh, Apaf1 inhib)
c1coc(-c2nnc3n2N=C(c2ccc4ccccc4c2)CS3)c1	none (no result: PAFAH1B2 inh, PAFAH2 inh, PAFAH1B3 inh, Apaf1 inhib)
O=C(O)CSc1cc(NS(=O)(=O)c2ccc(Br)cc2)c2ccccc2c1O	PAFAH1B2 inh 52, TDP2 inh 70, PAFAH2 inh 42, PAFAH1B3 inh 63 (no result: Apaf1 inhib) | TDP2 confirm 56

Assay outcomes: PubChem, several laboratories
